Measured values published in PubChem BioAssay AID588842 (Broad Institute, 2011).
Records with an inconclusive call do not appear. Calls of active or inactive are those of the source.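 How the source made its calls: active means cytotoxic compounds whose fitted half-effect concentration is at most twice the top tested dose in every test run; inconclusive means test runs disagree, or a flat moderate drop, or a poor fit; inactive means inactive in every run, including wrong-direction effects.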

System: not listed separately
Assay: cytotoxicity in ldlA[mSR-BI] CHO cells, dose response, cytotoxicity control for HDL uptake inhibitor project, cell-based, CellTiter-Glo ATP, 24 h, dry powder, set 4 (AID 588842)
Settings: ldlA[mSR-BI] CHO cells viability, CellTiter-Glo ATP, 24 h; at 35 µM (top of the series)
Method in brief: (§1)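 Schedule: 24 h compound exposure at 37 °C, then 10 min CellTiter-Glo incubation. Assay system: ldlA[mSR-BI] cells. Quantity: 4,000 cells/well. Signal: luciferase luminescence reporting cellular ATP, CellTiter-Glo reagent.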
With COc1ccc(-c2nnn(CC(=O)N(C3CCCCC3)C(C)C(=O)NC3CCCC3)n2)cc1OC (configuration not stated) the activity change, negative = cytotoxicity was -11.1% (inactive).
In the case of CCC(=O)N1CCc2cc(-c3csc(NC(=O)c4cnco4)n3)ccc21, the activity change, negative = cytotoxicity is reported as -1.99% (inactive).
In the case of CC(C(=O)NC1CCCC1)N(C(=O)Cc1ccccc1)C1CCCCC1 (configuration not stated), the activity change, negative = cytotoxicity is reported as -1.74% (inactive).
With O=C(Nc1nc(-c2ccc3c(c2)CCN3S(=O)(=O)c2ccccc2)cs1)c1ccco1 the activity change, negative = cytotoxicity was -30.8% (inactive).
For CCC(=O)N1CCc2cc(-c3csc(NC(=O)c4ccc(OC)cc4)n3)ccc21, the activity change, negative = cytotoxicity was -11.6% (inactive).
With C[C@@H]1CN([C@H](C)CO)C(=O)c2cc(NC(=O)Cc3cn(C)c4ccccc34)ccc2O[C@H]1CN(C)S(=O)(=O)c1ccc(Cl)cc1 the activity change, negative = cytotoxicity was -19% (inactive).
In the case of CCC(=O)N1CCc2cc(-c3csc(N)n3)ccc21, the activity change, negative = cytotoxicity is reported as -18.4% (inactive).
In the case of CCC(=O)N1CCc2cc(-c3csc(NC(=O)c4cccnc4)n3)ccc21, the activity change, negative = cytotoxicity is reported as -3.5% (inactive).
For CCC(=O)N1CCc2cc(-c3csc(NC(=O)c4ccoc4)n3)ccc21, the activity change, negative = cytotoxicity was -8.58% (inactive).
In the case of CCC(=O)N1CCc2cc(-c3csc(NC(=O)c4ccncc4)n3)ccc21, the activity change, negative = cytotoxicity is reported as -2.04% (inactive).
With CCC(=O)N1CCc2cc(-c3csc(NC(=O)c4ccco4)n3)ccc21 the activity change, negative = cytotoxicity was -17.6% (inactive).
With CC(C(=O)NC1CCCC1)N(C(=O)Cn1nnc(-c2ccc3c(c2)OCO3)n1)C1CCCCC1 (configuration not stated) the activity change, negative = cytotoxicity was -16.1% (inactive).
In the case of CCC(=O)N1CCc2cc(-c3csc(NC(=O)c4ccc(Cl)cc4)n3)ccc21, the activity change, negative = cytotoxicity is reported as -5.95% (inactive).

Same assay, conditions: ldlA[mSR-BI] CHO cells viability, CellTiter-Glo ATP, 24 h; at 68 µM (top of the series)
For CCOc1ccc(NC(=O)CN2CCN(CC(=O)Nc3cc(OC)cc(OC)c3)CC2)cc1, the activity change, negative = cytotoxicity was -20% (inactive).

System: ldlA[mSR-BI] CHO cells viability, CellTiter-Glo ATP, 24 h
Assay: as above
Settings: not given
Method in brief: as §1
CC(C)NC(=O)Nc1cccc2c1O[C@H](CN(C)Cc1ccc(Cl)c(Cl)c1)[C@@H](C)CN([C@@H](C)CO)C2=O showed an AC50 of 58 µM.
For C[C@H]1CN([C@@H](C)CO)C(=O)c2cccc(NC(=O)Nc3ccccc3)c2O[C@@H]1CN(C)Cc1ccc(Cl)c(Cl)c1, the AC50 was 29.8 µM.
C[C@@H]1CN([C@H](C)CO)C(=O)c2cc(NC(=O)Cc3cn(C)c4ccccc34)ccc2O[C@H]1CN(C)S(=O)(=O)c1ccc(F)cc1 gave an AC50 of 47.7 µM.
In the case of COc1c(NC(=O)C(=O)c2ccc(OCCN3CCOCC3)c3ccccc23)cc(C(C)(C)C)cc1NS(C)(=O)=O, the AC50 is reported as 15.5 µM.
CCCCCCC1CCC/C1=N\NC(N)=S (configuration not stated) gave an AC50 of 3.86 µM.
For CCC(=O)N1CCc2cc(-c3csc(NC(=O)c4ccccc4)n3)ccc21, the AC50 was 67.8 µM.
With CCC(=O)N1CCc2cc(-c3csc(NC(=O)c4ccc(F)cc4)n3)ccc21 the AC50 was 48.2 µM.
With CCOc1ccccc1/C=C/c1onc(C)c1S(=O)(=O)N1CCC(C(=O)NC(C)(C)C)CC1 the AC50 was 30.1 µM.
